In ChEMBL document CHEMBL1134346, “Labeling and evaluation of N-[11C]methylated quinoline-2-carboxamides as potential radioligands for visualization of peripheral benzodiazepine receptors” (J Med Chem, 2001):

Species: Rattus norvegicus
Test: Tissue (cortex) distribution in Albino male CD rats after 30 minutes expressed as percent of injected dose per gram of organ.
Format: ADME, organism-based
Conditions: in vivo, 0.5 h
Summary of the method: (§1)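 Radioligand given in saline into tail vein of male albino CD rats (225-250 g); 100-200 µCi per animal, 1-2 Ci/µmol at injection depending on radioligand. Three rats per time point were decapitated under light ether anaesthesia. Blood, plasma, brain regions and washed organs were weighed and gamma-counted. Uptake is %I.D./g tissue, mean ± SD.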

Question: `Cc1c(C(=O)N(C)Cc2ccccc2)nc2ccccc2c1-c1ccccc1` was tested. Which I.D./g did it give?
Answer: 0.09%

Species: Rattus norvegicus
Test: Tissue (cortex) distribution in Albino male CD rats after 5 minutes expressed as percent of injected dose per gram of organ.
Format: ADME, organism-based
Conditions: in vivo
Summary of the method: as §1

Question: For `Cc1c(C(=O)N(C)Cc2ccccc2)nc2ccccc2c1-c1ccccc1`, which I.D./g is on record?
Answer: 0.25%

Species: Rattus norvegicus
Test: Tissue (cortex) distribution in Albino male CD rats after 90 minutes expressed as percent of injected dose per gram of organ.
Format: ADME, organism-based
Conditions: in vivo, 1.5 h
Summary of the method: as §1

Question: Which I.D./g does the source give for `Cc1c(C(=O)N(C)Cc2ccccc2)nc2ccccc2c1-c1ccccc1` here?
Answer: 0.05%

The compounds below were run against Translocator protein (Rattus norvegicus) (UniProt P16257) (assay: Tissue (heart) concentration of radioactivity at 30 min post-injection into Albino male CD rats after pretreatment with cold PK 11195.). Conditions: not given.
Format: functional
Summary of the method: (§2)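 Separate groups of five rats received tail-vein PK 11195 (1.4-1.6 mg; 5 mg/kg) in 30 µL DMSO:EtOH 1:1, or vehicle alone, immediately before iv radioligand (90-170 µCi in saline, 0.9-1 Ci/µmol). Rats were decapitated at 30 min and tissues gamma-counted; values are %I.D./g.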

Chain of Translocator protein (Rattus norvegicus) (P16257 whole entry, looked up): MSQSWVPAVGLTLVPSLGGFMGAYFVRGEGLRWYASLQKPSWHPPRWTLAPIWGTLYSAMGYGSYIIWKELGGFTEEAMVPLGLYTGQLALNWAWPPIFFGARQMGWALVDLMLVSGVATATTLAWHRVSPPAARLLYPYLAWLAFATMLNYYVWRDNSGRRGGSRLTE

Question: How did the I.D./g turn out when `Cc1c(C(=O)N(C)Cc2ccccc2)nc2ccccc2c1-c1ccccc1` was run?
Answer: < 0.04%

Species: Rattus norvegicus
Test: Tissue (muscle) distribution in Albino male CD rats after 90 minutes expressed as percent of injected dose per gram of organ.
Format: ADME, organism-based
Conditions: in vivo, 1.5 h
Summary of the method: (§3)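 Male albino CD rats (225-250 g) received the 11C-labelled radioligand in saline by tail-vein injection. Three rats per time point were decapitated under light ether anaesthesia at 5, 15, 30, 60 or 90 min. Blood was collected heparinized and plasma separated by centrifugation. The pituitary was dissected from the brain. Lung, liver (three-lobe pieces) and right deltoid muscle were sampled, washed in cold saline, gamma-counted and weighed. Results are %I.D./g.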

Question: With `Cc1c(C(=O)N(C)Cc2ccccc2)nc2ccccc2c1-c1ccccc1` as the compound, how does the I.D./g read?
Answer: 0.21%

Each compound was assayed against Translocator protein (Rattus norvegicus) (UniProt P16257) (assay: Tissue (pituitary) concentration of radioactivity at 30 min post-injection into Albino male CD rats after pretreatment with cold PK 11195.). Conditions: Pituitary gland.
Format: functional, tissue-based
Summary of the method: (§4)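 Blocking study in male albino CD rats, five per group. Immediately before the 11C radioligand (in saline, i.v. tail vein), rats received 30 µL tail-vein PK 11195 (5 mg/kg; 1.4-1.6 mg) in DMSO:EtOH 1:1, or vehicle. Rats were decapitated at 30 min. Tissues were dissected, washed, gamma-counted and weighed as in the biodistribution study. Results are %I.D./g.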

Question: For `Cc1c(C(=O)N(C)Cc2ccccc2)nc2ccccc2c1-c1ccccc1`, which I.D./g is on record?
Answer: > 0.09%

Species: Rattus norvegicus
Test: Tissue (pituitary) distribution in Albino male CD rats after 90 minutes expressed as percent of injected dose per gram of organ.
Format: ADME, organism-based, Pituitary gland
Conditions: in vivo, 1.5 h
Summary of the method: as §3

Question: How did the I.D./g turn out when `Cc1c(C(=O)N(C)Cc2ccccc2)nc2ccccc2c1-c1ccccc1` was run?
Answer: 0.15%

Species: Rattus norvegicus
Test: Tissue (plasma) distribution in Albino male CD rats after 60 minutes expressed as percent of injected dose per gram of organ.
Format: ADME, organism-based
Conditions: in vivo, 1 h
Summary of the method: as §3

Question: With `Cc1c(C(=O)N(C)Cc2ccccc2)nc2ccccc2c1-c1ccccc1` as the compound, how does the I.D./g read?
Answer: 0.05%

What follows are compounds tested against Translocator protein (Rattus norvegicus) (UniProt P16257) (assay: Tissue (spleen) concentration of radioactivity at 30 min post-injection into Albino male CD rats after pretreatment with cold PK 11195.). Conditions: not given.
Format: functional, tissue-based
Summary of the method: as §4

Question: For `Cc1c(C(=O)N(C)Cc2ccccc2)nc2ccccc2c1-c1ccccc1`, which I.D./g is on record?
Answer: < 0.02%

Species: Rattus norvegicus
Test: Tissue (heart) distribution in Albino male CD rats after 30 minutes expressed as percent of injected dose per gram of organ.
Format: ADME, organism-based
Conditions: in vivo, 0.5 h
Summary of the method: as §1

Question: With `Cc1c(C(=O)N(C)Cc2ccccc2)nc2ccccc2c1-c1ccccc1` as the compound, how does the I.D./g read?
Answer: 2.58%

Species: Rattus norvegicus
Test: Tissue (heart) distribution in Albino male CD rats after 5 minutes expressed as percent of injected dose per gram of organ.
Format: ADME, organism-based
Conditions: in vivo
Summary of the method: as §1

Question: Which I.D./g does the source give for `Cc1c(C(=O)N(C)Cc2ccccc2)nc2ccccc2c1-c1ccccc1` here?
Answer: 1.79%

Species: Rattus norvegicus
Test: Tissue (heart) distribution in Albino male CD rats after 60 minutes expressed as percent of injected dose per gram of organ.
Format: ADME, organism-based
Conditions: in vivo, 1 h
Summary of the method: as §1

Question: With `Cc1c(C(=O)N(C)Cc2ccccc2)nc2ccccc2c1-c1ccccc1` as the compound, how does the I.D./g read?
Answer: 2.09%

Species: Rattus norvegicus
Test: Tissue (heart) distribution in Albino male CD rats after 90 minutes expressed as percent of injected dose per gram of organ.
Format: ADME, organism-based
Conditions: in vivo, 1.5 h
Summary of the method: as §1

Question: How did the I.D./g turn out when `Cc1c(C(=O)N(C)Cc2ccccc2)nc2ccccc2c1-c1ccccc1` was run?
Answer: 2.38%

Species: Rattus norvegicus
Test: Tissue (intestine) distribution in Albino male CD rats after 60 minutes expressed as percent of injected dose per gram of organ.
Format: ADME, organism-based
Conditions: in vivo, 1 h
Summary of the method: as §1

Question: How did the I.D./g turn out when `Cc1c(C(=O)N(C)Cc2ccccc2)nc2ccccc2c1-c1ccccc1` was run?
Answer: 0.62%

Species: Rattus norvegicus
Test: Tissue (intestine) distribution in Albino male CD rats after 90 minutes expressed as percent of injected dose per gram of organ.
Format: ADME, organism-based
Conditions: in vivo, 1.5 h
Summary of the method: as §1

Question: With `Cc1c(C(=O)N(C)Cc2ccccc2)nc2ccccc2c1-c1ccccc1` as the compound, how does the I.D./g read?
Answer: 0.68%

Species: Rattus norvegicus
Test: Tissue (kidney) distribution in Albino male CD rats after 15 minutes expressed as percent of injected dose per gram of organ.
Format: ADME, organism-based
Conditions: in vivo, 0.25 h
Summary of the method: as §1

Question: `Cc1c(C(=O)N(C)Cc2ccccc2)nc2ccccc2c1-c1ccccc1` was tested. Which I.D./g did it give?
Answer: 1.17%

Species: Rattus norvegicus
Test: Tissue (cerebellum) distribution in Albino male CD rats after 30 minutes expressed as percent of injected dose per gram of organ.
Format: ADME, organism-based
Conditions: in vivo, 0.5 h
Summary of the method: as §1

Question: With `Cc1c(C(=O)N(C)Cc2ccccc2)nc2ccccc2c1-c1ccccc1` as the compound, how does the I.D./g read?
Answer: 0.12%

Species: Rattus norvegicus
Test: Tissue (cerebellum) distribution in Albino male CD rats after 60 minutes expressed as percent of injected dose per gram of organ.
Format: ADME, organism-based
Conditions: in vivo, 1 h
Summary of the method: as §1

Question: For `Cc1c(C(=O)N(C)Cc2ccccc2)nc2ccccc2c1-c1ccccc1`, which I.D./g is on record?
Answer: 0.08%

Each compound was assayed against Translocator protein (Rattus norvegicus) (UniProt P16257) (assay: Tissue (cortex) concentration of radioactivity at 30 min post-injection into Albino male CD rats after pretreatment with cold PK 11195.). Conditions: not given.
Format: functional
Summary of the method: as §2

Question: With `Cc1c(C(=O)N(C)Cc2ccccc2)nc2ccccc2c1-c1ccccc1` as the compound, how does the I.D./g read?
Answer: 0.02%

Species: Rattus norvegicus
Test: Tissue (lung) distribution in Albino male CD rats after 15 minutes expressed as percent of injected dose per gram of organ.
Format: ADME, organism-based
Conditions: in vivo, 0.25 h
Summary of the method: as §3

Question: `Cc1c(C(=O)N(C)Cc2ccccc2)nc2ccccc2c1-c1ccccc1` was tested. Which I.D./g did it give?
Answer: 3.32%
